# DDE Tn6 FP inh: inhibitors of Tn6 peptide binding to human fibrin DD(E). P02675. Fibrin DD(E) TRITC-Tn6 fluorescence polarization displacement. inhibition, % at 8.3 µM. 0.21% of 370,000 active;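 active = inhibition above a per-campaign cutoff: mean of compounds within control limits plus 3 SD, cut at about 15% in these data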;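 also: 0% = median of all compound wells on the plate and 100% = blocking peptide control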
# MT1-MMP act inh: blocks activation of human MT1-MMP. AID 651647. GFP/RFP ratio change, % at 20 µM. 0.061% of 360,000 active. HT1080 RFP-PRO-GFP cells, GFP/RFP ratio fluorescence, overnight; percent of plate control window, DMSO zero. P50281;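 active = GFP/RFP ratio change of at least 30% with cell ATP level not reduced by more than half and red fluorescence within 50% of control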
#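 Assay system: HT1080 RFP-PRO-GFP cells. Benchmarks: DMSO vehicle wells and RFP-L50D-GFP reporter cell wells. Times: overnight cell settling, then overnight compound exposure, 37 °C, 5% CO2. Compound: 20 µM single dose, 1% DMSO. Read-out basis: GFP/RFP fluorescence ratio.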
# DDE Tn7 FP inh: disrupts Tn7 cyclic peptide binding to fibrin D-Dimer-E complex. 0.13% of 370,000 active. P02675. AID 720508. inhibition, % at 8.3 µM. FP displacement of FITC-Tn7 peptide from fibrin DD(E); 0% = median of compound wells per plate;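 active = inhibition above the mean of compounds falling within the control limits plus 3 SD of them, cut at about 14% in these data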;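 also: 0% = plate median of compound wells and 100% = 10 µM Aha-Tn7 peptide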
#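 Assay system: Human fibrin DD(E) protein | Medium: Tris buffer with calcium and detergent, pH 7.8 | Reagent: 0.1 µM fluorescent Tn7 | Compound dosing: Single point at 8.3 µM | Times: 10 min preincubation, 3 h with tracer, room temperature | Detection: Fluorescence polarization of the labelled Tn7 tracer | Controls: Aha-Tn7 high control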
# ADAM10 inh: ADAM10 inhibition, QFRET primary screen; O14672; recombinant ADAM10, EDANS/DABCYL FRET peptide cleavage, 3 h; inhibition, % at 7 µM; 0.62% of 370,000 active; AID 720582;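 active = inhibition above a per-campaign cutoff equal to the mean of compounds falling between control-based bounds plus 3 SD, cut at about 20% in these data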;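 also: 0% = DMSO wells while the 100% control is not disclosed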
# ADAM17 inh: inhibitors of human ADAM17 | 0.83% of 370,000 active | recombinant ADAM17, EDANS/DABCYL FRET peptide cleavage | AID 720648 | inhibition, % at 6.95 µM;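 active = inhibition above the mean of compounds lying between control limits plus 3 SD, set per campaign, cut at about 8.5% in these data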;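 also: 0% = DMSO-only wells as the low control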
# Target sequence (P78536 215-824 limits assumed): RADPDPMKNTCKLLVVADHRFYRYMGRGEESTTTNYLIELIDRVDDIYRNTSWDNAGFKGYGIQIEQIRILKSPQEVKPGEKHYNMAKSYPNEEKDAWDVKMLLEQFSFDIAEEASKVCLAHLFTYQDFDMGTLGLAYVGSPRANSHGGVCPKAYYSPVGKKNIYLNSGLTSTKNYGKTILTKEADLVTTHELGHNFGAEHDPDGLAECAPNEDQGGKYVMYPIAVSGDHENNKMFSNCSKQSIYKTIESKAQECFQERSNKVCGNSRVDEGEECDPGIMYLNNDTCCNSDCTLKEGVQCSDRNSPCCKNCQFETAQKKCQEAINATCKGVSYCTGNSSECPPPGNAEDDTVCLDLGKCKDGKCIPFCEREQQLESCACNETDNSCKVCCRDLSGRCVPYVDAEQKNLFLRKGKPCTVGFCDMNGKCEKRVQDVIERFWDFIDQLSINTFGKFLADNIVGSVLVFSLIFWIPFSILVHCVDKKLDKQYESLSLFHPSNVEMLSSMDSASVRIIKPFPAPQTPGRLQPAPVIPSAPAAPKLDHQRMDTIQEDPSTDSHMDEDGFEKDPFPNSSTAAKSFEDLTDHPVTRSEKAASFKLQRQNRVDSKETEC
# ADAM10 ctr: counter-screen for ADAM17 exosite inhibitors: inhibitors of human ADAM10; recombinant ADAM10, EDANS/DABCYL FRET peptide cleavage, 3 h; AID 743256; shares compounds with ADAM17 inh; 47% of 2,900 active; inhibition, % at 6.95 µM;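 active = mean inhibition over the triplicate runs exceeds the activity threshold set in the earlier primary screen, cut at about 20% in these data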;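 also: 0% = DMSO wells and 100% = marimastat wells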
# ADAM17 confirm: human ADAM17 inhibition, confirmation; shares compounds with ADAM17 inh; recombinant ADAM17, EDANS/DABCYL QFRET peptide cleavage; inhibition, % at 6.95 µM; 65% of 2,900 active;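 active = mean inhibition across replicates above the hit cutoff set in the primary screen, cut at about 8.5% in these data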;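 also: 0% = DMSO wells and 100% = marimastat wells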
# An asterisk follows results filed as active; nt = not tested or not shown. In the library only some 1.6% were active in any assay of this set; here they are far more common.
SMILES,DDE Tn6 FP inh,MT1-MMP act inh,DDE Tn7 FP inh,ADAM10 inh,ADAM17 inh,ADAM10 ctr,ADAM17 confirm
OC(c1ccccc1)c1ncc(-c2ccc(C(F)(F)F)cc2)[nH]1 (configuration not stated),10,4,3,5,2,nt,nt
CCc1nc2ccc(C(=O)NCCOc3ccc(OC)cc3)cn2c1N(CC)Cc1cccc(Br)c1,-5,-6,-7,-105,6,nt,nt
COC(=O)[C@]12C[C@H](CC(=O)N3CCCC3)C(=O)N(Cc3cccc4ccccc34)C1=C[C@H](C(C)C)O[C@@H]2C1CC1,7,nt,0,7,0,nt,nt
O=C(NCCCc1ccccc1)[C@H](CO)NC1(C(=O)NCCc2c[nH]c3ccccc23)CCCCC1,4,nt,0,0,-3,nt,nt
O=S1(=O)CCOC[C@H](Cc2ccccc2)N1Cc1cccc(C(F)(F)F)c1,2,2,-1,0,11*,10,5
CNS(=O)(=O)c1ccc(C(=O)NCC(=O)NCCC(c2ccccc2)c2ccccc2)cc1,-2,-1,-2,3,9.7*,6,2
COc1cccc(CN(C)C(=O)c2cc(COc3c(F)cccc3F)on2)c1,-7,2,-1,4,-1,nt,nt
C/C(=N\N=C1\NC(=O)CS1)c1cccs1,3,3,-4,16,11*,9,7
CN(CC(=O)Nc1ccc(Cl)c(C(F)(F)F)c1)C(=O)c1cccnc1Sc1ccccc1,5,-4,-7,8,12*,27*,9.7*
Cc1ccc(-n2nc3c(=O)n(CCCC(=O)NCCc4ccccc4)nc(C)c3c2C)cc1,-2,6,5,-19,-4,nt,nt
CCCn1c(CCNc2nc(-c3cccc(Br)c3)cs2)nc2ccccc21,-1,0,-7,11,11*,17,11*
CC(=O)Nc1ccc(S(=O)(=O)N(C)c2ccc(OCCOc3cccc(C)c3)cc2)cc1,2,1,4,-3,8.7*,26*,14*
Cc1ccc2c(c1)[C@H]1[C@H](CO2)[C@H](c2ccccc2)[C@]2(C)C(=O)N(Cc3ccc(Cl)cc3)CC(=O)N12,-8,-3,-7,15,12*,10,12*
CCOc1ccc(N=Nc2c(=O)[nH]n3c(=O)cc(C)[nH]c23)cc1,-2,26,3,13,10*,15,12*
COC(=O)C1=C(C)N(Cc2ccc(C(F)(F)F)cc2)C(=NCc2ccc3c(c2)OCO3)NC1c1ccccc1 (configuration not stated),1,nt,-2,10,9.6*,10,5
C=CCCC1CN(Cc2ccc(OC)cc2)S(=O)(=O)c2c(Oc3ccc(F)cc3OC)cccc2O1 (configuration not stated),2,nt,6,-13,5,nt,nt
CC(=O)c1cccc(N=C2NC(=O)CS2)c1,3,0,2,-4,-3,nt,nt
COc1ccc(C(=O)C2(C(=O)Nc3cc(C)cc(C)c3)CC(c3ccccn3)=NO2)cc1 (configuration not stated),4,nt,4,7,4,nt,nt
O=S(=O)(c1cccc(C(F)(F)F)c1)N1CCN(C(=S)NCc2ccco2)CC1,0,-3,2,-3,2,nt,nt
COc1cccc(NC(=O)CC2S/C(=N\S(=O)(=O)c3ccccc3)N(c3ccccc3)C2=O)c1 (configuration not stated),0,1,1,16,10*,15,9.8*
CCC(=O)NCC[C@@H]1CCc2ccc3c(c21)CCO3,8,nt,10,-4,1,nt,nt
CC(C)(C)c1ccc2c(c1)OC(C(=O)N/N=C\c1ccc(-c3cccc(C(=O)O)c3)o1)CO2 (configuration not stated),-6,-1,0,-37,-13,nt,nt
CCOC(=O)[C@]12CCC=C1N(Cc1cccc3ccccc13)C(=O)[C@H](CC(=O)NCc1cccs1)C2,-10,-3,0,13,11*,20*,12*
Cc1ccc(Cn2ccc(=O)c(OCc3c(Cl)cccc3Cl)c2C)cc1,-15,-11,-6,17,11*,15,10*
CC(C)CNS(=O)(=O)c1ccc(CCC(=O)O)cc1,-5,5,7,0,-3,nt,nt
SMILES,DDE Tn6 FP inh,MT1-MMP act inh,DDE Tn7 FP inh,ADAM10 inh,ADAM17 inh,ADAM10 ctr,ADAM17 confirm
CCOC(=O)[C@H]1[C@H]2COc3ccc(C)cc3[C@@H]2N2C(=O)c3cc(Br)ccc3NC(=O)[C@@]12C,-6,-16,-13,10,9.5*,49*,17*
CN(Cc1ccccc1)C(=O)c1ccc(NC(=O)Cc2ccc(NC(=O)C3CCCN(C(=O)C4CCCCC4)C3)cc2)cc1 (configuration not stated),1,7,-2,15,10*,14,5
CC[C@@]1(C(=O)OC)N[C@H](CN(C)S(=O)(=O)c2ccc(-c3ccccc3)cc2)[C@@H]2C(=O)N(C)C(=O)[C@@H]21,-7,0,-12,7,13*,12,6
Cc1[nH]ccc(=O)c1OCc1c(Cl)cccc1Cl,3,3,-3,-4,-2,nt,nt
O=C(/C=C/Nc1ccc(Br)cc1F)c1ccco1,-10,-7,-10,-1,0,nt,nt
NS(=O)(=O)c1ccc(NCc2cc(Cl)ccc2OCc2ccc(F)cc2)cc1,1,-1,-3,16,9.3*,20,12*
O=C(NCC1COCCO1)C1CCN(S(=O)(=O)c2cccs2)CC1 (configuration not stated),0,nt,-2,-1,0,nt,nt
C[C@@H](NS(=O)(=O)c1c(F)cccc1F)c1ccccc1,-8,nt,4,-15,-2,nt,nt
O=C(c1ccc(C(F)(F)F)cc1)N1CCC(=O)N(C(COCc2ccc(C(F)(F)F)cc2)Cc2ccccc2)CC1 (configuration not stated),-5,2,-5,18,8.9*,38*,17*
C=CCN1C(=O)[C@@H](CC(=O)NCc2ccc(OC)c(OC)c2)[C@]2(C(=O)OCC)CCCCC/C=C/12,-2,nt,0,-2,-3,nt,nt
C=CCN1[C@H](CO)[C@H](c2ccc(C#CC3(O)CCCC3)cc2)[C@@H]1C#N,-2,nt,5,-6,1,nt,nt
CCC(Oc1ccc2c(=O)c(-c3ccccc3OC)coc2c1)C(=O)OCc1ccccc1 (configuration not stated),-5,-4,-14,17,11*,27*,12*
CCn1ccnc1CN(C)Cc1cn(-c2cccc(C)c2)nc1-c1cccc(F)c1,-10,-5,-4,19,5,nt,nt
CCOc1ccc(N=C2SC(C(=O)Nc3ccccc3C#N)C(N)=C2C(=O)Nc2ccc(Cl)cc2)cc1 (configuration not stated),-3,3,-2,16,9.4*,21*,16*

# Source: PubChem BioAssay
